For 22 compounds, Dose and Activity results are on record in ChEMBL document CHEMBL1129428 (J Med Chem, 1996).

The subject of data set [1] is Mus musculus. As to the kind of experiment: Toxicity after intraperitoneal injection into mice by using toxicity screen test after 0.5 hr. The data set is classed as organism-based. The conditions noted are these: in vivo, ip. An outline of the steps: (§1)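 Mice injected intraperitoneally at 30, 100 and 300 mg/kg and examined 0.5 and 4 h afterwards. Each entry is the minimum dose giving activity (MES protection, scPTZ protection, or rotorod failure for neurotoxicity) in half or more of the mice. Activity is called absent if nothing occurs at 300 mg/kg.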

For data set [2], the system named is Mus musculus. Briefly: Compound was tested for toxicity after intraperitoneal injection into mice by using toxicity screen test after 4 hr. The following applies: in vivo, ip. The data set is classed as organism-based. Put shortly:
as §1

Data set [3] deals with Mus musculus. As to the kind of experiment: Anticonvulsant activity after intraperitoneal injection into mice measured in a maximal electroshock scree (MES) screen. The data set is classed as functional.
For data set [4], the system named is Rattus norvegicus. As to the kind of experiment: Compound was tested for anticonvulsant activity after Oral Administration into Rats by using MES screen test after 0.25h,dose 12.5 mg/kg; No activity was demonstarted. The arrangement: dose 12.5 mg/kg. The data set is classed as functional, organism-based. Put shortly: (§2)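 Rats received the compound orally. […] Rats were tested in the MES screen at 0.25, 0.5, 1, 2 and 4 h. Each value is the number of rats protected out of 4. The test followed NINDS procedures.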

The subject of data set [5] is Rattus norvegicus. Briefly: Compound was tested for anticonvulsant activity after Oral Administration into Rats by using MES screen test after 2h,dose 12.5 mg/kg; number of rats out of four which were protected. In kind it is functional. An outline of the steps:
as §2

The test system of data set [6] is Rattus norvegicus. Briefly: Compound was tested for anticonvulsant activity after Oral Administration into Rats by using MES screen test after 1h,dose 12.5 mg/kg; number of rats out of four which were protected. The data set is classed as functional. An outline of the steps:
as §2

The test system of data set [7] is Mus musculus. Briefly: Anticonvulsant activity after intraperitoneal injection into mice by using scPTZ screen after 0.5 hr. In kind it is functional.
In data set [8] the test system is Mus musculus. Briefly: Anticonvulsant activity after intraperitoneal injection into mice by using MES screen test after 0.5 hr. The data set is classed as functional.
Data set [9] deals with Mus musculus. Briefly: Anticonvulsant activity after intraperitoneal injection into mice by using scPTZ screen test after 4 hr. The data set is classed as functional.
The subject of data set [10] is Rattus norvegicus. As to the kind of experiment: Anticonvulsant activity after oral administration into rats. On the set-up: concentration or dose not given beside the values. The data set is classed as functional.
The subject of data set [11] is Rattus norvegicus. Briefly: Compound was tested for anticonvulsant activity after Oral Administration into Rats by using MES screen test after 4h,dose 12.5 mg/kg; number of rats out of four which were protected. The data set is classed as functional. An outline of the steps:
as §2

Data set [12] has as its system Rattus norvegicus. As to the kind of experiment: Compound was tested for anticonvulsant activity after Oral Administration into Rats by using MES screen test after 2h,dose 50 mg/kg; number of rats out of four which were protected. In kind it is functional. Put shortly:
as §2

For data set [13], the system named is Rattus norvegicus. As to the kind of experiment: Compound was tested for anticonvulsant activity after Oral Administration into Rats by using MES screen test after 1h,dose 50 mg/kg; number of rats out of four which were protected. In kind it is functional. An outline of the steps:
as §2

In data set [14] the test system is Rattus norvegicus. Briefly: Compound was tested for anticonvulsant activity after Oral Administration into Rats by using MES screen test after 4h,dose 50 mg/kg; number of rats out of four which were protected. In kind it is functional. An outline of the steps:
as §2

Data set [15] relates to Rattus norvegicus. Briefly: Compound was tested for anticonvulsant activity after Oral Administration into Rats by using MES screen test after 0.25h,dose 50 mg/kg; number of rats out of four which were protected. The data set is classed as functional. Put shortly: as §2
Data set [16] concerns Rattus norvegicus. As to the kind of experiment: Compound was tested for anticonvulsant activity after Oral Administration into Rats by using MES screen test after 0.5h,dose 50 mg/kg; number of rats out of four which were protected. In kind it is functional. Put shortly: as §2
The test system of data set [17] is Rattus norvegicus. Briefly: Compound was tested for anticonvulsant activity after Oral Administration into Rats by using MES screen test after 0.25h,dose 12.5 mg/kg; number of rats out of four which were protected. In kind it is functional. An outline of the steps:
as §2

Take `NC(=O)C(=O)N/N=C/c1ccc(Oc2ccc(F)cc2)cc1`: the Dose in the data set with Mus musculus [1] and with Mus musculus [2] was 300 mg/kg throughout.
As for `CCCCCCCCc1ccc(Oc2ccc(/C=N/NC(N)=O)cc2)cc1`, the Dose in the data set on Mus musculus [3] was 300 mg/kg.
On to `N=C(S)N/N=C/c1ccc(Oc2ccc(F)cc2)cc1`, for which the Dose in the data set with Mus musculus [1] amounted to 100 mg/kg; in the data set with Mus musculus [7] it was 30 mg/kg; in the data set on Mus musculus [8] it was 30 mg/kg; with Mus musculus [2], 30 mg/kg; in the data set with Mus musculus [9] it was 30 mg/kg; in the data set with Mus musculus [3], 30 mg/kg. Further, the Activity entry in the data set on Rattus norvegicus [4] was “No activity”; in the data set with Rattus norvegicus [5] it was 3; in the data set on Rattus norvegicus [6], 2; in the data set on Rattus norvegicus [10] it was 2; with Rattus norvegicus [11] it was 1.
Take `NC(=O)N/N=C\c1ccc(Oc2cccc(F)c2)cc1`: the Activity with Rattus norvegicus [12], with Rattus norvegicus [13], in the data set on Rattus norvegicus [14], in the data set with Rattus norvegicus [15] and with Rattus norvegicus [16] was 4 in each case. Moreover, the Dose was 300 mg/kg in the data set on Mus musculus [1]; 100 mg/kg in the data set on Mus musculus [7]; 30 mg/kg in the data set on Mus musculus [8]; 300 mg/kg in the data set on Mus musculus [2]; 300 mg/kg in the data set on Mus musculus [3].
For the compound `CC/C(=N/NC(N)=O)c1ccccc1Oc1ccc(Cl)cc1`, the Dose with Mus musculus [8] and in the data set on Mus musculus [3] was 300 mg/kg in each case.
For `N=C(S)N/N=C/c1ccc(Sc2ccc(F)cc2)cc1`, the Activity entry was “No activity” in the data set with Rattus norvegicus [4]; 1 in the data set with Rattus norvegicus [5]; 2 with Rattus norvegicus [6]; 1 in the data set with Rattus norvegicus [10]; 1 in the data set with Rattus norvegicus [11]. Also, the Dose in the data set on Mus musculus [7], with Mus musculus [8], in the data set with Mus musculus [2], in the data set with Mus musculus [9] and in the data set with Mus musculus [3] was 100 mg/kg throughout.
On to `NC(=O)N/N=C/c1ccc(Oc2ccc(Cl)cc2)cc1`, for which the Activity with Rattus norvegicus [12], in the data set with Rattus norvegicus [13], with Rattus norvegicus [14], in the data set with Rattus norvegicus [15] and in the data set with Rattus norvegicus [16] was 4 in each case. In addition, the Dose amounted to 300 mg/kg in the data set on Mus musculus [1]; 30 mg/kg with Mus musculus [7]; 30 mg/kg with Mus musculus [8]; 30 mg/kg in the data set on Mus musculus [2]; 30 mg/kg in the data set on Mus musculus [3].
`NC(=O)N/N=C/c1ccc(Oc2ccc(F)cc2F)cc1`: the Activity in the data set with Rattus norvegicus [12] turned out to be 4; in the data set on Rattus norvegicus [13], 4; with Rattus norvegicus [14] it was 4; in the data set on Rattus norvegicus [15], 3; with Rattus norvegicus [16] it was 4. In addition, the Dose with Mus musculus [7] turned out to be 100 mg/kg; in the data set with Mus musculus [8] it was 30 mg/kg; in the data set with Mus musculus [3], 30 mg/kg.
For the compound `C/C(=N/NC(N)=O)c1ccccc1Oc1ccccc1`, the Dose with Mus musculus [1], in the data set on Mus musculus [7] and in the data set with Mus musculus [8] was 300 mg/kg in each case.
Regarding `NC(=O)N/N=C\c1ccc(S(=O)(=O)c2ccccc2)cc1`, the Dose in the data set on Mus musculus [3] is 300 mg/kg.
Turning to `C/C(=N/NC(N)=O)c1ccccc1Oc1ccc(Br)cc1`, in the data set on Mus musculus [1], the Dose amounted to 300 mg/kg.
Regarding `NC(=O)N/N=C/c1ccc(Oc2ccccc2Cl)cc1`, the Activity in the data set with Rattus norvegicus [12] came to 4; in the data set with Rattus norvegicus [13] it was 4; in the data set on Rattus norvegicus [14], 4; in the data set with Rattus norvegicus [15] it was 3; in the data set on Rattus norvegicus [16], 4. Also, the Dose in the data set on Mus musculus [1] was 300 mg/kg; in the data set on Mus musculus [7] it was 100 mg/kg; in the data set on Mus musculus [8] it was 30 mg/kg; in the data set with Mus musculus [9] it was 300 mg/kg; in the data set with Mus musculus [3] it was 30 mg/kg.
As to `Cc1cc(Oc2ccc(/C=N/NC(N)=O)cc2)ccc1F`, the Dose with Mus musculus [1] was 300 mg/kg; with Mus musculus [8] it was 30 mg/kg; in the data set on Mus musculus [3], 30 mg/kg. Besides, the Activity in the data set with Rattus norvegicus [5] came out at 4; with Rattus norvegicus [6], 4; in the data set on Rattus norvegicus [17], 2; in the data set with Rattus norvegicus [10], 4; in the data set on Rattus norvegicus [11], 4.
In the data set on Mus musculus [1], `CCCCCCCOc1ccc(Oc2ccc(/C=N/NC(N)=O)cc2)cc1` displayed a Dose of 300 mg/kg.
On to `NC(=O)N/N=C/c1ccc(Oc2ccc(F)cc2Br)cc1`, for which the Activity in the data set with Rattus norvegicus [12], in the data set on Rattus norvegicus [13], in the data set on Rattus norvegicus [14], in the data set on Rattus norvegicus [15] and in the data set on Rattus norvegicus [16] was 4 throughout. Besides, the Dose turned out to be 300 mg/kg in the data set with Mus musculus [1]; 300 mg/kg with Mus musculus [7]; 100 mg/kg in the data set on Mus musculus [8]; 300 mg/kg in the data set with Mus musculus [2]; 100 mg/kg in the data set with Mus musculus [3].
Turning to `Cc1cc(Cl)ccc1Oc1ccc(/C=N/NC(N)=O)cc1`, the Dose in the data set on Mus musculus [1] was found to be 300 mg/kg; in the data set with Mus musculus [7], 30 mg/kg; in the data set with Mus musculus [8], 30 mg/kg; with Mus musculus [2], 100 mg/kg; with Mus musculus [9], 30 mg/kg; with Mus musculus [3] it was 30 mg/kg. Further, the Activity result with Rattus norvegicus [4] was “No activity”; in the data set on Rattus norvegicus [5], 4; with Rattus norvegicus [6], 4; with Rattus norvegicus [10], 3; in the data set with Rattus norvegicus [11], 4.
`O=CN/N=C/c1ccc(Oc2ccc(F)cc2)cc1`: the Dose in the data set on Mus musculus [8], in the data set with Mus musculus [2], with Mus musculus [9] and in the data set with Mus musculus [3] was 300 mg/kg in each case.
For the compound `NC(=O)N/N=C/c1ccc(Oc2ccc(I)cc2)cc1`, the Activity in the data set on Rattus norvegicus [12] is 4; in the data set with Rattus norvegicus [13], 4; in the data set with Rattus norvegicus [14], 4; with Rattus norvegicus [15], 3; with Rattus norvegicus [16], 4. In addition, the Dose in the data set with Mus musculus [1] was found to be 300 mg/kg; with Mus musculus [7], 100 mg/kg; in the data set on Mus musculus [8], 30 mg/kg; in the data set with Mus musculus [2], 100 mg/kg; in the data set with Mus musculus [9], 300 mg/kg; in the data set with Mus musculus [3] it was 30 mg/kg.
Turning to `CC/C(=N/NC(N)=O)c1ccccc1Oc1ccc(Br)cc1`, in the data set with Mus musculus [2], the Dose stood at 300 mg/kg.
Regarding `C/C(=N/NC(N)=O)c1ccccc1Oc1ccc(Cl)cc1`, the Dose with Mus musculus [1], in the data set on Mus musculus [7], in the data set on Mus musculus [8], in the data set with Mus musculus [2], in the data set on Mus musculus [9] and in the data set on Mus musculus [3] was 300 mg/kg throughout.
`CCCc1ccccc1Oc1ccc(/C=N/NC(N)=O)cc1`: the Dose with Mus musculus [1] came to 300 mg/kg; in the data set with Mus musculus [8], 100 mg/kg; in the data set on Mus musculus [3], 30 mg/kg. Further, the Activity in the data set with Rattus norvegicus [5] is 4; with Rattus norvegicus [6], 4; in the data set with Rattus norvegicus [17] it was 3; with Rattus norvegicus [10], 3; in the data set with Rattus norvegicus [11], 4.
Regarding `Cc1ccc(Oc2ccc(/C=N/NC(N)=O)cc2)cc1C`, the Activity result with Rattus norvegicus [4] was “No activity”; in the data set with Rattus norvegicus [5], 4; in the data set with Rattus norvegicus [6] it was 4; in the data set on Rattus norvegicus [10] it was 2; with Rattus norvegicus [11], 4. For the same compound, the Dose is 300 mg/kg with Mus musculus [7], 100 mg/kg in the data set on Mus musculus [8], 300 mg/kg in the data set on Mus musculus [2] and 30 mg/kg in the data set with Mus musculus [3].
